Experimental data as given in ChEMBL document CHEMBL4371016, “Proline- and Arginine-Rich Peptides as Flexible Allosteric Modulators of Human Proteasome Activity” (J Med Chem, 2019).
Each block holds one compound with its values, some of them ahead of it. Residues, ends and D or L forms follow the SMILES beside them.

Tests used:
[1] = target: T1, Proteasome Macropain subunit MB1 (Homo sapiens, UniProt P28074); experiment: Negative allosteric modulation of SDS-activated human erythrocytes 20S proteasome chymotrypsin like activity using Suc-LLVY-AMC as substrate measured every 2 mins up to 60 mins by fluorescence assay
T1 sequence (P28074 whole entry): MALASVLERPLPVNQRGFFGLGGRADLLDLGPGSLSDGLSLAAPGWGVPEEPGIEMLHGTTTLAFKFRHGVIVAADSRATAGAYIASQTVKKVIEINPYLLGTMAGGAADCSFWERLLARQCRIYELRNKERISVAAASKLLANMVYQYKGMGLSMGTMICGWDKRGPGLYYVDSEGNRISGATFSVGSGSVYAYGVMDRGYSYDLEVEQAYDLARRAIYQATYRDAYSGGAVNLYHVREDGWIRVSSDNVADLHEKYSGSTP
How it was run: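 1.4 nM CP (0.001 mg/mL) in 50 mM Tris-HCl pH 8.0, activated with 0.005% SDS where stated, otherwise latent. Suc-LLVY-AMC at 100 μM final. AMC fluorescence read every 2 min up to 60 min at 37 °C. Activity relative to DMSO-treated enzyme, from at least three independent replicates. Peptide stocks 10 mM in DMSO.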

[2] = tested on: Fibroblast; experiment: Cytotoxicity against human primary fibroblasts assessed as effect on cell viability up to 20 uM after 24 hrs by WST1 assay; type: cell-based
How it was run: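 Primary human fibroblasts GM04390 in DMEM with 10% heat-inactivated FBS and antibiotics, at 3% O2, 5% CO2, 37 °C; seeded at 100 000 cells/mL, switched to Optimem at 24 h, exposed at 48 h to 0.1–20 μM peptide or DMSO for 24 h. Viability read by WST-1 (10% reagent, 4 h), absorbance 450 nm.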

[3] = target: T1, Proteasome Macropain subunit MB1; experiment: Non-competitive mixed-type inhibition of SDS-activated human erythrocytes 20S proteasome chymotrypsin like activity using Suc-LLVY-AMC as substrate measured every 2 mins up to 60 mins by fluorescence assay
How it was run: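 SDS-activated CP at 1.4 nM. Suc-LLVY-AMC varied from 20 to 200 μM at inhibitor levels of 0.05, 0.1 and 0.2 μM. Fluorescence read kinetically at 37 °C. […] Three independent replicates.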

[4] = target: T1, Proteasome Macropain subunit MB1; experiment: Negative allosteric modulation of 10 uM Rpt5-activated human erythrocytes 20S proteasome chymotrypsin like activity using Suc-LLVY-AMC as substrate measured every 1 min up to 60 mins by fluorescence assay
How it was run: (§1)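 Suc-LLVY-AMC at 100 μM final. AMC fluorescence read every 1 min for 60 min at 37 °C. Activity relative to DMSO vehicle, at least three independent replicates.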

[5] = target: T1, Proteasome Macropain subunit MB1; experiment: Negative allosteric modulation of 1 uM Rpt5-activated human erythrocytes 20S proteasome chymotrypsin like activity using Suc-LLVY-AMC as substrate measured every 1 min up to 60 mins by fluorescence assay; how it was run: as §1

Compound: CC(C)C[C@H](NC(=O)[C@H](Cc1ccc(O)cc1)NC(=O)[C@@H]1CCCN1C(=O)[C@@H]1CCCN1C(=O)[C@H](CCCNC(=N)N)NC(=O)[C@@H]1CCCN1C(=O)[C@H](CCCNC(=N)N)NC(=O)[C@H](CCCNC(=N)N)NC(=O)[C@@H](N)CCCNC(=N)N)C(=O)N1CCC[C@H]1C(=O)N[C@@H](CCCNC(=N)N)C(=O)N[C@@H](Cc1c[nH]c2ccccc12)C(=O)NCC(N)=O (H-RRRPRPPYLPRWG-NH2)
IC50 ([1]; read-out: IC50): 0.113 µM

IC50 [1]: Not Active
Compound: C[C@H](NC(=O)[C@H](Cc1ccc(O)cc1)NC(=O)[C@H](Cc1ccc(O)cc1)NC(=O)[C@@H]1CCCN1C(=O)[C@@H]1CCCN1C(=O)[C@@H]1CCCN1C(=O)[C@@H]1CCCN1C(=O)[C@H](CCCNC(=N)N)NC(=O)[C@H](CCCNC(=N)N)NC(=O)[C@@H](N)CCCNC(=N)N)C(=O)O (H-RRRPPPPYYA-OH)
Activity [2]: Non-Toxic

Compound: CC(C)C[C@H](NC(=O)[C@H](Cc1ccc(O)cc1)NC(=O)[C@H](CCCNC(=N)N)NC(=O)[C@H](CCCNC(=N)N)NC(=O)[C@@H](N)CCCNC(=N)N)C(=O)N1CCC[C@H]1C(=O)N[C@@H](CCCNC(=N)N)C(=O)N[C@@H](Cc1c[nH]c2ccccc12)C(=O)NCC(N)=O (H-RRRYLPRWG-NH2)
Ki [3]: 0.0101 µM
IC50 ([1]; read-out: IC50): 0.082 µM

IC50 [1]: Not Active
Compound: CC(C)C[C@H](NC(=O)[C@@H]1CCCN1C(=O)[C@@H]1CCCN1C(=O)[C@@H]1CCCN1C(=O)[C@@H]1CCCN1C(=O)[C@H](CCCNC(=N)N)NC(=O)[C@H](CCCNC(=N)N)NC(=O)[C@@H](N)CCCNC(=N)N)C(=O)N[C@@H](Cc1ccc(O)cc1)C(=O)N[C@@H](C)C(=O)O (H-RRRPPPPLYA-OH)

Compound: CC(C)C[C@H](NC(=O)[C@H](Cc1ccc(O)cc1)NC(=O)[C@@H]1CCCN1C(=O)[C@@H]1CCCN1C(=O)[C@H](CCCNC(=N)N)NC(=O)[C@@H]1CCCN1C(=O)[C@H](CCCNC(=N)N)NC(=O)[C@H](CCCNC(=N)N)NC(=O)[C@@H](N)CCCNC(=N)N)C(=O)N1CCC[C@H]1C(=O)N[C@@H](CCCNC(=N)N)C(=O)N[C@@H](Cc1c[nH]c2ccccc12)C(=O)NCC(=O)O (H-RRRPRPPYLPRWG-OH)
Ki [3]: 0.0048 µM
IC50 [4]: 0.5 µM
IC50 [5]: 0.56 µM
IC50 ([1]; read-out: IC50): 0.05 µM

Compound: CC(C)C[C@H](NC(=O)[C@H](Cc1ccc(O)cc1)NC(=O)[C@H](CCCNC(=N)N)NC(=O)[C@H](CCCNC(=N)N)NC(=O)[C@@H](N)CCCNC(=N)N)C(=O)N1CCC[C@H]1C(=O)N[C@@H](CCCNC(=N)N)C(=O)N[C@@H](Cc1c[nH]c2ccccc12)C(=O)NCC(=O)O (H-RRRYLPRWG-OH)
IC50 ([1]; read-out: IC50): 0.111 µM

Compound: CC(C)C[C@H](NC(=O)[C@H](Cc1ccc(O)cc1)NC(=O)[C@@H]1CCCN1C(=O)[C@@H]1CCCN1C(=O)[C@H](CCCNC(=N)N)NC(=O)[C@@H]1CCCN1C(=O)[C@H](CCCNC(=N)N)NC(=O)[C@H](CCCNC(=N)N)NC(=O)[C@@H](N)CCCNC(=N)N)C(=O)N1CCC[C@H]1C(=O)N[C@@H](CCCNC(=N)N)C(=O)N[C@@H](Cc1ccccc1)C(=O)NCC(=O)O (H-RRRPRPPYLPRFG-OH)
IC50 ([1]; read-out: IC50): 0.099 µM
